The subject of experiment [1] is Mycobacterium tuberculosis. Put plainly: Antituberculosis activity against rifampicin resistant Mycobacterium tuberculosis H37Rv. It counts as functional. The gist of the method:
(§1)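 Agar dilution on 7H11 plates with drug-susceptible and drug-resistant M. tuberculosis H37Rv strains grown in Middlebrook 7H9 broth. Frozen stocks (-80 °C) diluted to about 10⁶ CFU/mL and spotted with a multipoint inoculator onto drug-containing plates. Drugs dissolved in DMSO and serially diluted 2-fold in DMSO. Read-out: MIC.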

In experiment [2] the test system is Mycobacterium tuberculosis. Put plainly: Antituberculosis activity against INH resistant Mycobacterium tuberculosis H37Rv. Format: functional. The gist of the method: as §1

In brackets after ≈: the same amount, converted by molar mass.

With `C[C@]1(COc2ccc(Cl)cc2)Cn2cc([N+](=O)[O-])nc2O1`, the MIC in experiment [1] was 0.006 µg/mL (≈ 0.0194 µM); in experiment [2], 0.012 µg/mL (≈ 0.0387 µM).
For `C[C@]1(COc2ccc(N3CCC(Oc4ccc(OC(F)(F)F)cc4)CC3)cc2)Cn2cc([N+](=O)[O-])nc2O1` [DELAMANID] the same measures were 0.006 µg/mL (≈ 0.0112 µM) and 0.006 µg/mL (≈ 0.0112 µM).
With `C[C@]1(COc2ccc(N3CCC(Oc4ccc(C(F)(F)F)cc4)CC3)cc2)Cn2cc([N+](=O)[O-])nc2O1`, the minimal inhibitory concentration (MIC) in experiment [1] was determined as 0.006 µg/mL (≈ 0.0116 µM); in experiment [2], 0.012 µg/mL (≈ 0.0231 µM).
As to `COc1ccc(OC[C@@]2(C)Cn3cc([N+](=O)[O-])nc3O2)cc1`, the figures for the MIC in experiment [1] and in experiment [2] were 0.05 µg/mL (≈ 0.164 µM) and 0.1 µg/mL (≈ 0.328 µM), respectively.
For `COc1ccc(OC2CCN(c3ccc(OC[C@@]4(C)Cn5cc([N+](=O)[O-])nc5O4)cc3)CC2)cc1` the same measures were 0.2 µg/mL (≈ 0.416 µM) and 0.39 µg/mL (≈ 0.812 µM).
`Cc1ccc(OC2CCN(c3ccc(OC[C@@]4(C)Cn5cc([N+](=O)[O-])nc5O4)cc3)CC2)cc1`: the MIC in experiment [1] and in experiment [2] was 0.39 µg/mL (≈ 0.84 µM) in each case.
With `C[C@]1(COc2ccc(OC(F)(F)F)cc2)Cn2cc([N+](=O)[O-])nc2O1`, the MIC worked out at 0.2 µg/mL (≈ 0.557 µM) in experiment [1] and 0.39 µg/mL (≈ 1.09 µM) in experiment [2].
In the case of `C[C@]1(COc2ccc(N3CCOCC3)cc2)Cn2cc([N+](=O)[O-])nc2O1`, the MIC in experiment [1] is 0.39 µg/mL (≈ 1.08 µM); in experiment [2] it was 0.78 µg/mL (≈ 2.16 µM).
For `C[C@]1(COc2ccc(C(F)(F)F)cc2)Cn2cc([N+](=O)[O-])nc2O1`, the MIC stood at 0.1 µg/mL (≈ 0.291 µM) in experiment [1] and 0.2 µg/mL (≈ 0.583 µM) in experiment [2].
For `C[C@]1(COc2ccc(N3CCC(Oc4ccccc4)CC3)cc2)Cn2cc([N+](=O)[O-])nc2O1`, the minimum inhibitory concentration (MIC) was 0.2 µg/mL (≈ 0.444 µM) in experiment [1] and 0.39 µg/mL (≈ 0.866 µM) in experiment [2].
For `C[C@]1(COc2ccc(N3CCC(Oc4ccccc4OC(F)(F)F)CC3)cc2)Cn2cc([N+](=O)[O-])nc2O1`, the MIC in experiment [1] worked out at 0.2 µg/mL (≈ 0.374 µM); in experiment [2], 0.39 µg/mL (≈ 0.73 µM).
The corresponding values for `C[C@]1(COc2ccccc2)Cn2cc([N+](=O)[O-])nc2O1` are 0.05 µg/mL (≈ 0.182 µM) and 0.05 µg/mL (≈ 0.182 µM).
As for `Cc1ccc(OC[C@@]2(C)Cn3cc([N+](=O)[O-])nc3O2)cc1`, the results for the MIC in experiment [1] and in experiment [2] were 0.012 µg/mL (≈ 0.0415 µM) and 0.024 µg/mL (≈ 0.083 µM), respectively.
The corresponding values for `C[C@]1(COc2ccc(N3CCC(Oc4cccc(OC(F)(F)F)c4)CC3)cc2)Cn2cc([N+](=O)[O-])nc2O1` are 0.024 µg/mL (≈ 0.0449 µM) and 0.024 µg/mL (≈ 0.0449 µM).
The corresponding values for `C[C@]1(COc2ccc(N3CC[S+]([O-])CC3)cc2)Cn2cc([N+](=O)[O-])nc2O1` are 6.25 µg/mL (≈ 15.9 µM) and 6.25 µg/mL (≈ 15.9 µM).
The corresponding values for `C[C@]1(COc2ccc(N3CCC(Oc4ccc(Cl)cc4)CC3)cc2)Cn2cc([N+](=O)[O-])nc2O1` are 0.024 µg/mL (≈ 0.0495 µM) and 0.05 µg/mL (≈ 0.103 µM).
As for `C[C@]1(COc2ccc(N3CCC(Oc4ccc(F)cc4)CC3)cc2)Cn2cc([N+](=O)[O-])nc2O1`, the MIC turned out to be 0.2 µg/mL (≈ 0.427 µM) in experiment [1] and 0.39 µg/mL (≈ 0.832 µM) in experiment [2].
For `C[C@]1(COc2ccc(N3CCCCC3)cc2)Cn2cc([N+](=O)[O-])nc2O1` the same measures were 0.39 µg/mL (≈ 1.09 µM) and 0.39 µg/mL (≈ 1.09 µM).
The corresponding values for `C[C@]1(COc2ccc(N3CCSCC3)cc2)Cn2cc([N+](=O)[O-])nc2O1` are 0.2 µg/mL (≈ 0.531 µM) and 0.39 µg/mL (≈ 1.04 µM).

For orientation: MIC means the smallest concentration in the dilution series that meets the test's criterion for growth inhibition. The low end stands for inhibition by little substance, the high end for a need for much substance.

The values are drawn from ChEMBL document CHEMBL1138853, “Synthesis and antituberculosis activity of a novel series of optically active 6-nitro-2,3-dihydroimidazo[2,1-b]oxazoles” (2006).
